From ChEMBL document CHEMBL4334546, “Discovery of N-(Indazol-3-yl)piperidine-4-carboxylic Acids as RORγt Allosteric Inhibitors for Autoimmune Diseases” (ACS Med Chem Lett, 2020)
Values after ≈ are worked out from the molar mass of the structure shown.

How the values were obtained:
[1] = Clearance in Wistar Han rat at 0.5 mg/kg, iv or 1 mg/kg, po by LC-MS/MS analysis; type: ADME, organism-based; conditions: in vivo
[2] = Half life in Wistar Han rat at 0.5 mg/kg, iv or 1 mg/kg, po by LC-MS/MS analysis; type: ADME, organism-based; conditions: in vivo
[3] = Volume of distribution in Wistar Han rat at 0.5 mg/kg, iv or 1 mg/kg, po by LC-MS/MS analysis; type: ADME, organism-based; conditions: in vivo
[4] = Clearance in Beagle dog at 0.25 mg/kg, iv or 0.5 mg/kg, po by LC-MS/MS analysis; type: ADME, organism-based, Canis lupus familiaris; conditions: in vivo
[5] = Half life in Beagle dog at 0.25 mg/kg, iv or 0.5 mg/kg, po by LC-MS/MS analysis; type: ADME, organism-based, Canis lupus familiaris; conditions: in vivo
[6] = Volume of distribution in Beagle dog at 0.25 mg/kg, iv or 0.5 mg/kg, po by LC-MS/MS analysis; type: ADME, organism-based, Canis lupus familiaris; conditions: in vivo
[7] = Oral bioavailability in Wistar Han rat at 1 mg/kg by LC-MS/MS analysis; type: ADME, organism-based; conditions: in vivo
[8] = Oral bioavailability in Beagle dog at 0.5 mg/kg by LC-MS/MS analysis; type: ADME, organism-based, Canis lupus familiaris; conditions: in vivo
[9] = Protein binding in rat plasma; type: ADME, cell-free; conditions: read-out: PPB (converted)
[10] = Protein binding in dog plasma; type: ADME, cell-free, Canis lupus familiaris; conditions: read-out: PPB (converted)
[11] = Solubility of compound at pH 2; type: physicochemical; conditions: buffer
[12] = Solubility of compound at pH 7.4; type: physicochemical; conditions: buffer
[13] = Unbound clearance in Wistar Han rat at 0.5 mg/kg, iv or 1 mg/kg, po by LC-MS/MS analysis; type: ADME, organism-based; conditions: in vivo
[14] = biological target: T1, Nuclear receptor ROR-gamma (Homo sapiens, UniProt P51449); assay: Allosteric inhibition of recombinant His6-tagged RORgammat LBD (unknown origin) expressed in Escherichia coli BL21(DE3) assessed as inhibition of biotin-labelled SRC-1 peptide recruitment preincubated for 15 mins followed by biotin-labelled SRC-1 peptide addition and measured after overnight incubation by TR-FRET assay
T1 sequence (P51449 whole entry): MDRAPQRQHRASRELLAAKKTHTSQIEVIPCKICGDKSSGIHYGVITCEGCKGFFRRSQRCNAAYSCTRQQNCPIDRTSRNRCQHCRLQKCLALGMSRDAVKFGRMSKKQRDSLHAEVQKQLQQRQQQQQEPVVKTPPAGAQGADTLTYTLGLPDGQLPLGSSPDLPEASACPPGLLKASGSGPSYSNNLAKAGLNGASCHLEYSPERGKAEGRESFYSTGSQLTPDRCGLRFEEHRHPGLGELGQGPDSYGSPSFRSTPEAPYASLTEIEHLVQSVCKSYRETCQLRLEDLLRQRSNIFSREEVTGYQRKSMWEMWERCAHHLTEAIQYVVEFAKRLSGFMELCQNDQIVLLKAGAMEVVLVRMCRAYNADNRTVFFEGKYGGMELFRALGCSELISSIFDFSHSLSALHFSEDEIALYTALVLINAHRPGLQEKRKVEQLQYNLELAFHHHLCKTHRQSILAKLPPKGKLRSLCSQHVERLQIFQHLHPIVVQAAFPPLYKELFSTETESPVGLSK

[15] = biological target: T1, Nuclear receptor ROR-gamma; assay: Allosteric inhibition of yeast GAL4 DNA domain-fused RORgammat LBD (97 to 518 residues) (unknown origin) expressed in HEK293T cells after 20 to 22 hrs by steady-glo luciferase assay; type: cell-based
[16] = biological target: T2, Peroxisome proliferator-activated receptor gamma (Homo sapiens, UniProt P37231); assay: Displacement of [3H]rosiglitazone from human recombinant PPARgamma LBD expressed in insect cells measured after 24 hrs by scintillation counting analysis
T2 sequence (P37231 whole entry): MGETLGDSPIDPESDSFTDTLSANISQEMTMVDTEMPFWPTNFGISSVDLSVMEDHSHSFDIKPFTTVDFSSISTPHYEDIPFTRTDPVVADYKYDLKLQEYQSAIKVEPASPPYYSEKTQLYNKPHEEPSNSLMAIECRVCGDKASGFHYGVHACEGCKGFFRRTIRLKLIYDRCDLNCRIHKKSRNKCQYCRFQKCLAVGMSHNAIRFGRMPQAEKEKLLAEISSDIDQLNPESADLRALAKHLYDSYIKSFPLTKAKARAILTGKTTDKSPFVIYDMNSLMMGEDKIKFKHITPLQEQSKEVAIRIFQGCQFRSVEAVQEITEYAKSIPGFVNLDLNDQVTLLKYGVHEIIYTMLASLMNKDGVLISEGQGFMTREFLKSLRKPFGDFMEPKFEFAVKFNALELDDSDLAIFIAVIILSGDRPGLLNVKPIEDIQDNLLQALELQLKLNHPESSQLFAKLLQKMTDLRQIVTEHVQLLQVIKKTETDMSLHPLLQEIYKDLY

[17] = biological target: T1, Nuclear receptor ROR-gamma; assay: Allosteric inhibition of RORgammaT in IL-1B/IL-23/IL-2/IL-6/T-Activator CD3/28 Dynabeads-stimulated human PBMC cells assessed as reduction in Th17 differentiation by measuring reduction in IL-17A level incubated for 4 days post-cell stimulation by ELISA
[18] = Plasma concentration in C57BL/6 mouse at 1 mg/kg administered as single dose after 2 hrs; type: ADME, organism-based
Summary of the method: (§1)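 Acute pharmacodynamic model: mice received single doses across a dose range, and in this study both plasma compound concentration and Bcl-xL expression in thymocytes were measured to follow RORγt inhibition.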

[19] = Plasma concentration in C57BL/6 mouse at 3 mg/kg administered as single dose after 2 hrs; type: ADME, organism-based; summary of the method: as §1
[20] = Plasma concentration in C57BL/6 mouse at 10 mg/kg administered as single dose after 2 hrs; type: ADME, organism-based; summary of the method: as §1
[21] = Plasma concentration in C57BL/6 mouse at 30 mg/kg administered as single dose after 2 hrs; type: ADME, organism-based; summary of the method: as §1
[22] = Plasma concentration in C57BL/6 mouse at 100 mg/kg administered as single dose after 2 hrs; type: ADME, organism-based; summary of the method: as §1
Mus musculus [23] = species on record: Mus musculus; assay: animal or person; conditions: C57BL/6, 2 h, read-out: INH
Mus musculus [24] = species on record: Mus musculus; assay: animal or person; conditions: C57BL/6, 2 h, read-out: INH; remark: listed apart in the source
Mus musculus [25] = species on record: Mus musculus; assay: animal or person; conditions: C57BL/6, 2 h, read-out: INH; remark: listed apart in the source
Mus musculus [26] = species on record: Mus musculus; assay: animal or person; conditions: C57BL/6, 2 h, read-out: INH; remark: listed apart in the source
Mus musculus [27] = species on record: Mus musculus; assay: animal or person; conditions: C57BL/6, 2 h, read-out: INH; remark: listed apart in the source
Mus musculus [28] = species on record: Mus musculus; assay: animal or person; conditions: C57BL/6, 2 h

| clearance [1] [mL/min/kg] | half-life [2] [h] | Vd [3] [L/kg] | clearance [4] [mL/min/kg] | half-life [5] [h] | Vd [6] [L/kg] | bioavailability [7] [%] | bioavailability [8] [%] | fraction unbound [9] | fraction unbound [10] | solubility [11] [µM] | solubility [12] [µM] | CL free [13] [mL/min/kg] | IC50 [14] [nM] | IC50 [15] [nM] | SMILES | other results |
| --- | --- | --- | --- | --- | --- | --- | --- | --- | --- | --- | --- | --- | --- | --- | --- | --- |
| 13 | 3.7 | 0.6 | 1.4 | 3.1 | 0.3 | 35 | 65 | 0.013 | 0.003 | 28 (≈ 12.8 µg/mL) | 153 (≈ 70.1 µg/mL) | 1000 |  |  | O=C(O)[C@@H]1CCN(c2nn(C(=O)c3c(Cl)cccc3C3CC3)c3cccc(F)c23)C[C@H]1O |  |
|  |  |  |  |  |  |  |  |  |  |  |  |  | 5 | 400 | O=C(O)c1ccc(-c2nn(C(=O)c3c(Cl)cccc3Cl)c3ccccc23)cc1 |  |
| 76 | 0.4 | 0.8 | 4.5 | 1.4 | 0.4 | 16 | 45 | 0.013 | 0.013 | < 2 | 147 (≈ 68.2 µg/mL) | 5846 | 6 | 90 | O=C(O)c1ccc(-c2nn(C(=O)c3c(Cl)cccc3C(F)(F)F)c3cccnc23)c(F)c1 | IC50 [16]: 2000 nM; IC50 [17]: 33 nM; concentration at 2 h [18]: 0.18 µM; concentration at 2 h [19]: 0.73 µM; concentration at 2 h [20]: 4.1 µM; concentration at 2 h [21]: 51 µM; concentration at 2 h [22]: 254 µM; inhibition in vivo at 1 mg/kg (Mus musculus [23]): 17%; inhibition in vivo at 3 mg/kg (Mus musculus [24]): 50%; inhibition in vivo at 10 mg/kg (Mus musculus [25]): 69%; inhibition in vivo at 30 mg/kg (Mus musculus [26]): 85%; inhibition in vivo at 100 mg/kg (Mus musculus [27]): 74%; IC50 (Mus musculus [28]): 710 nM |
